According to ChEMBL document CHEMBL3351960, “Lumazine peptides penilumamides B-D and the cyclic pentapeptide asperpeptide A from a gorgonian-derived Aspergillus sp. fungus” (2014):
≈ marks a conversion by molar mass, not a printed value. Calls of active or inactive are those of the source. No cut-off for these calls is given here. *1 amine or outer side, *2 acyl side, *3 side chain or, on linkers, in order; H or OH if unused. Where a SMILES comes first, the peptide text is derived from it. [ ]: non-standard residue; d: D form. X1 = O=C(c1cc(O)ccc1N[*:1])[*:2]

Columns and labels:
Nocardia brasiliensis = experiment: Antibacterial activity against Nocardia brasiliensis; assay type: functional, organism-based
Summary of the method: (§1)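 Run by a previously published antibacterial method against a 10-strain panel, with ciprofloxacin as positive control.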

Human alphaherpesvirus 1 = experiment: Antiviral activity against HSV1; assay type: functional, organism-based
Summary of the method: (§2)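 Tested against RSV and HSV-1 by established procedures, with ribavirin as positive control.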

A549 = experiment: Cytotoxicity against human A549 cells by SRB assay; assay type: functional, cell-based
Summary of the method: (§3)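 A549 lung carcinoma, HCT-116 colorectal cancer and HeLa cervical carcinoma cells were scored by sulforhodamine B assay, with adriamycin as positive control.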

HCT-116 = experiment: Cytotoxicity against human HCT116 cells by SRB assay; assay type: functional, cell-based; summary of the method: as §3
Vibrio parahaemolyticus = experiment: Antibacterial activity against Vibrio parahaemolyticus; assay type: functional, organism-based; summary of the method: as §1
HeLa = experiment: Cytotoxicity against human HeLa cells by SRB assay; assay type: functional, cell-based; summary of the method: as §3
Pseudomonas aeruginosa = experiment: Antibacterial activity against Pseudomonas aeruginosa; assay type: functional, organism-based; summary of the method: as §1
Acetylcholinesterase = experiment: Inhibition of AChE (unknown origin) by Ellman's method; details: Homo sapiens
HL-60 = experiment: Cytotoxicity against human HL60 cells by MTT assay; assay type: functional, cell-based
Summary of the method: (§4)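 K562 erythroleukemia and HL-60 promyelocytic leukemia cells were scored by MTT method, with adriamycin as positive control.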

Bacillus cereus = experiment: Antibacterial activity against Bacillus cereus; assay type: functional; summary of the method: as §1
Staphylococcus aureus = experiment: Antibacterial activity against Staphylococcus aureus; assay type: functional, organism-based; summary of the method: as §1
[1] = tested on: Respiratory syncytial virus; experiment: Antiviral activity against respiratory syncytial virus; assay type: functional, organism-based; summary of the method: as §2
Kocuria rhizophila = experiment: Antibacterial activity against Kocuria rhizophila; assay type: functional, organism-based; summary of the method: as §1
Pseudomonas putida = experiment: Antibacterial activity against Pseudomonas putida; assay type: functional, organism-based; summary of the method: as §1
K562 = experiment: Cytotoxicity against human K562 cells by MTT assay; assay type: functional, cell-based; summary of the method: as §4
Salmonella enterica = experiment: Antibacterial activity against Salmonella enterica; assay type: functional, organism-based; summary of the method: as §1
[2] = tested on: Staphylococcus epidermidis; experiment: Antibacterial activity against Staphylococcus epidermidis; assay type: functional; summary of the method: as §1
Escherichia coli = experiment: Antibacterial activity against Escherichia coli; assay type: functional, organism-based; summary of the method: as §1

SMILES | Activity (Nocardia brasiliensis) | Activity (Human alphaherpesvirus 1) | Activity (A549) | Activity (HCT-116) | Activity (Vibrio parahaemolyticus) | Activity (HeLa) | Activity (Pseudomonas aeruginosa) | inhibition (Acetylcholinesterase) | Activity (HL-60) | Activity (Bacillus cereus) | Activity (Staphylococcus aureus) | Activity [1] | Activity (Kocuria rhizophila) | Activity (Pseudomonas putida) | Activity (K562) | Activity (Salmonella enterica) | Activity [2] | Activity (Escherichia coli) | MIC (Bacillus cereus) | MIC [2]
C[C@H](NC(=O)c1cnc2c(n1)c(=O)n(C)c(=O)n2C)C(=O)Nc1ccccc1C(N)=O | inactive | inactive | inactive | inactive | inactive | inactive | inactive | inactive | inactive | inactive | inactive | inactive | inactive | inactive | inactive | inactive | inactive | inactive |  | 
COC(=O)c1ccccc1NC(=O)[C@H](CCS(C)(=O)=O)NC(=O)c1cnc2c(n1)c(=O)n(C)c(=O)n2C | inactive | inactive | inactive | inactive | inactive | inactive | inactive | inactive | inactive | inactive | inactive | inactive | inactive | inactive | inactive | inactive | inactive | inactive |  | 
C[C@@H]1NC(=O)[C@H](Cc2ccc(O)cc2)NC(=O)c2cc(O)ccc2NC(=O)[C@@H]2CCCN2C(=O)[C@H](C)NC1=O (cyclo(AAP[X1]Y)) |  |  |  |  |  |  |  |  |  |  |  |  |  |  |  |  |  |  | 12.5 µM (≈ 6.72 µg/mL) | 12.5 µM (≈ 6.72 µg/mL)
COC(=O)c1ccccc1NC(=O)[C@H](CC[S+](C)[O-])NC(=O)c1cnc2c(n1)c(=O)n(C)c(=O)n2C (some centres undefined) | inactive | inactive | inactive | inactive | inactive | inactive | inactive | inactive | inactive | inactive | inactive | inactive | inactive | inactive | inactive | inactive | inactive | inactive |  | 
COC(=O)c1ccccc1NC(=O)[C@H](CCSC)NC(=O)c1cnc2c(n1)c(=O)n(C)c(=O)n2C | inactive | inactive | inactive | inactive | inactive | inactive | inactive | inactive | inactive | inactive | inactive | inactive | inactive | inactive | inactive | inactive | inactive | inactive |  | 
